Source: ChEMBL document CHEMBL1138354, “2-(2'-((dimethylamino)methyl)-4'-(fluoroalkoxy)-phenylthio)benzenamine derivatives as serotonin transporter imaging agents” (J Med Chem, 2007)

Columns and labels:
Heart [1] = experiment: Biodistribution in iv dosed rat heart after 30 mins; format: ADME, organism-based; settings: in vivo, 0.5 h
In short: (§1)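 [18F]-labeled tracer was given to rats under isoflurane anesthesia: 0.2 ml sterile water with 1 mg/mL BSA and 10–100 μCi, into the femoral vein. Three rats per group. Animals were killed by cervical dislocation under anesthesia at the stated time. Organs were removed, weighed and counted. Uptake was calculated as percent dose against a 1% aliquot of the injected dose counted alongside.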

Bone [2] = experiment: Biodistribution in iv dosed rat bone after 120 mins; format: ADME, organism-based, Bone element; settings: in vivo, 2 h; in short: as §1
Liver [3] = experiment: Biodistribution in iv dosed rat liver after 30 mins; format: ADME, organism-based; settings: in vivo, 0.5 h; in short: as §1
Nucleic Acid [4] = experiment: Ratio of drug level in cortex to cerebellum in rat assessed as radioactivity after 60 mins; format: ADME, tissue-based; settings: in vivo, 1 h
Brain [5] = experiment: Biodistribution in iv dosed rat brain after 60 mins; format: ADME, organism-based; settings: in vivo, 1 h; in short: as §1
Lung [6] = experiment: Biodistribution in iv dosed rat lungs after 60 mins; format: ADME, organism-based; settings: in vivo, 1 h; in short: as §1
Striatum [7] = experiment: Biodistribution in iv dosed rat striatum assessed as radioactivity after 240 mins; format: ADME, organism-based; settings: in vivo, 4 h
Kidney [8] = experiment: Biodistribution in iv dosed rat kidney after 120 mins; format: ADME, organism-based; settings: in vivo, 2 h; in short: as §1
Muscle tissue [9] = experiment: Biodistribution in iv dosed rat muscle after 60 mins; format: ADME, organism-based; settings: in vivo, 1 h; in short: as §1
Muscle tissue [10] = experiment: Biodistribution in iv dosed rat muscle after 30 mins; format: ADME, organism-based; settings: in vivo, 0.5 h; in short: as §1
Nucleic Acid [11] = experiment: Ratio of drug level in striatum to cerebellum in rat assessed as radioactivity after 30 mins; format: ADME, tissue-based; settings: in vivo, 0.5 h
In short: (§2)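 Groups of three normal rats under isoflurane received the [18F] tracer (10–100 μCi in 0.2 ml sterile water containing 1 mg/mL BSA) into the femoral vein. They were killed by cervical dislocation under anesthesia at the stated time. Cortex, striatum, hippocampus, hypothalamus and cerebellum were dissected, weighed and gamma-counted. %dose/g was set against a 100-fold diluted dose aliquot, and each region was divided by cerebellum.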

Kidney [12] = experiment: Biodistribution in iv dosed rat kidney after 2 mins; format: ADME, organism-based; settings: in vivo; in short: as §1
Striatum [13] = experiment: Biodistribution in iv dosed rat striatum assessed as radioactivity after 120 mins; format: ADME, organism-based; settings: in vivo, 2 h
Liver [14] = experiment: Biodistribution in iv dosed rat liver after 60 mins; format: ADME, organism-based; settings: in vivo, 1 h; in short: as §1
Kidney [15] = experiment: Biodistribution in iv dosed rat kidney after 240 mins; format: ADME, organism-based; settings: in vivo, 4 h; in short: as §1
Zone of skin [16] = experiment: Biodistribution in iv dosed rat skin after 240 mins; format: ADME, organism-based; settings: in vivo, 4 h
Blood [17] = experiment: Biodistribution in iv dosed rat blood after 120 mins; format: ADME, organism-based; settings: in vivo, 2 h; in short: as §1
Nucleic Acid [18] = experiment: Ratio of drug level in striatum to cerebellum in rat assessed as radioactivity after 240 mins; format: ADME, tissue-based; settings: in vivo, 4 h
Muscle tissue [19] = experiment: Biodistribution in iv dosed rat muscle after 120 mins; format: ADME, organism-based; settings: in vivo, 2 h; in short: as §1
Heart [20] = experiment: Biodistribution in iv dosed rat heart after 2 mins; format: ADME, organism-based; settings: in vivo; in short: as §1
Liver [21] = experiment: Biodistribution in iv dosed rat liver after 2 mins; format: ADME, organism-based; settings: in vivo; in short: as §1
Nucleic Acid [22] = experiment: Ratio of drug level in striatum to cerebellum in rat assessed as radioactivity after 2 mins; format: ADME, tissue-based; settings: in vivo
Blood [23] = experiment: Biodistribution in iv dosed rat blood after 30 mins; format: ADME, organism-based; settings: in vivo, 0.5 h; in short: as §1
Nucleic Acid [24] = experiment: Ratio of drug level in hypothalamus to cerebellum in rat assessed as radioactivity after 240 mins; format: ADME, tissue-based; settings: in vivo, 4 h
Blood [25] = experiment: Biodistribution in iv dosed rat blood after 2 mins; format: ADME, organism-based; settings: in vivo; in short: as §1
Zone of skin [26] = experiment: Biodistribution in iv dosed rat skin after 2 mins; format: ADME, organism-based; settings: in vivo
Heart [27] = experiment: Biodistribution in iv dosed rat heart after 240 mins; format: ADME, organism-based; settings: in vivo, 4 h; in short: as §1
Zone of skin [28] = experiment: Biodistribution in iv dosed rat skin after 30 mins; format: ADME, organism-based; settings: in vivo, 0.5 h
In short: (§3)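 Rats, 3 per group, under isoflurane. ¹⁸F tracer (10–100 μCi) in 0.2 ml sterile water with 1 mg/mL BSA injected into the femoral vein. Killed by cervical dislocation under anesthesia at the stated time. Organs removed, weighed and counted. % dose/organ calculated against counts of a 1% diluted aliquot of the injected dose.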

Lung [29] = experiment: Biodistribution in iv dosed rat lungs after 120 mins; format: ADME, organism-based; settings: in vivo, 2 h; in short: as §1
Nucleic Acid [30] = experiment: Ratio of drug level in hippocampus to cerebellum in rat assessed as radioactivity after 30 mins; format: ADME, tissue-based; settings: in vivo, 0.5 h; in short: as §2
Bone [31] = experiment: Biodistribution in iv dosed rat bone after 240 mins; format: ADME, organism-based, Bone element; settings: in vivo, 4 h; in short: as §1
Striatum [32] = experiment: Biodistribution in iv dosed rat striatum assessed as radioactivity after 60 mins; format: ADME, organism-based; settings: in vivo, 1 h
Nucleic Acid [33] = experiment: Ratio of drug level in cortex to cerebellum in rat assessed as radioactivity after 120 mins; format: ADME, tissue-based; settings: in vivo, 2 h; in short: as §2
Spleen [34] = experiment: Biodistribution in iv dosed rat spleen after 120 mins; format: ADME, organism-based; settings: in vivo, 2 h; in short: as §3
Brain [35] = experiment: Biodistribution in iv dosed rat brain after 2 mins; format: ADME, organism-based; settings: in vivo; in short: as §1
Bone [36] = experiment: Biodistribution in iv dosed rat bone after 30 mins; format: ADME, organism-based, Bone element; settings: in vivo, 0.5 h; in short: as §1
Blood [37] = experiment: Biodistribution in iv dosed rat blood after 240 mins; format: ADME, organism-based; settings: in vivo, 4 h; in short: as §1
Spleen [38] = experiment: Biodistribution in iv dosed rat spleen after 240 mins; format: ADME, organism-based; settings: in vivo, 4 h
Nucleic Acid [39] = experiment: Ratio of drug level in hypothalamus to cerebellum in rat after 30 mins; format: ADME, tissue-based; settings: in vivo, 0.5 h
In short: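 Rats, 3 per group, given ¹⁸F tracer (10–100 μCi, 0.2 ml sterile water with 1 mg/mL BSA) into the femoral vein under isoflurane. Brain regions, including hypothalamus, striatum and cerebellum, dissected, weighed and counted. % dose/g calculated against a 1% diluted aliquot of the dose. Region/cerebellum ratio is region %dose/g divided by cerebellum %dose/g. SD of the ratio propagated from both means and SDs.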

Zone of skin [40] = experiment: Biodistribution in iv dosed rat skin after 120 mins; format: ADME, organism-based; settings: in vivo, 2 h; in short: as §3
Striatum [41] = experiment: Biodistribution in iv dosed rat striatum assessed as radioactivity after 30 mins; format: ADME, organism-based; settings: in vivo, 0.5 h
Spleen [42] = experiment: Biodistribution in iv dosed rat spleen after 30 mins; format: ADME, organism-based; settings: in vivo, 0.5 h; in short: as §3
Nucleic Acid [43] = experiment: Ratio of drug level in hippocampus to cerebellum in rat assessed as radioactivity after 240 mins; format: ADME, tissue-based; settings: in vivo, 4 h
Lung [44] = experiment: Biodistribution in iv dosed rat lungs after 30 mins; format: ADME, organism-based; settings: in vivo, 0.5 h; in short: as §1
Blood [45] = experiment: Biodistribution in iv dosed rat blood after 60 mins; format: ADME, organism-based; settings: in vivo, 1 h; in short: as §1
Brain [46] = experiment: Biodistribution in iv dosed rat brain after 30 mins; format: ADME, organism-based; settings: in vivo, 0.5 h; in short: as §1
Nucleic Acid [47] = experiment: Ratio of drug level in hippocampus to cerebellum in rat assessed as radioactivity after 120 mins; format: ADME, tissue-based; settings: in vivo, 2 h; in short: as §2
Lung [48] = experiment: Biodistribution in iv dosed rat lungs after 240 mins; format: ADME, organism-based; settings: in vivo, 4 h; in short: as §1
Nucleic Acid [49] = experiment: Ratio of drug level in hypothalamus to cerebellum in rat assessed as radioactivity after 60 mins; format: ADME, tissue-based; settings: in vivo, 1 h
Cortex = experiment: Biodistribution in iv dosed rat cortex assessed as radioactivity after 240 mins; format: ADME, organism-based; settings: in vivo, 4 h
In short: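 Rats received the [18F] tracer under isoflurane anesthesia: 0.2 ml sterile water with 1 mg/mL BSA and 10–100 μCi, into the femoral vein. Three rats per group. After cervical dislocation under anesthesia, the cortex was dissected, weighed and gamma-counted. Percent dose/g was calculated against a 100-fold diluted aliquot of the injected dose.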

Zone of skin [50] = experiment: Biodistribution in iv dosed rat skin after 60 mins; format: ADME, organism-based; settings: in vivo, 1 h
Nucleic Acid [51] = experiment: Ratio of drug level in hippocampus to cerebellum in rat assessed as radioactivity after 2 mins; format: ADME, tissue-based; settings: in vivo
Heart [52] = experiment: Biodistribution in iv dosed rat heart after 60 mins; format: ADME, organism-based; settings: in vivo, 1 h; in short: as §1
Nucleic Acid [53] = experiment: Ratio of drug level in cortex to cerebellum in rat assessed as radioactivity after 240 mins; format: ADME, tissue-based; settings: in vivo, 4 h
Nucleic Acid [54] = experiment: Ratio of drug level in striatum to cerebellum in rat assessed as radioactivity after 120 mins; format: ADME, tissue-based; settings: in vivo, 2 h; in short: as §2
[55] = Partition coefficient, log P at pH 7.4; format: physicochemical; settings: octanol/water
Heart [56] = experiment: Biodistribution in iv dosed rat heart after 120 mins; format: ADME, organism-based; settings: in vivo, 2 h; in short: as §1
Kidney [57] = experiment: Biodistribution in iv dosed rat kidney after 60 mins; format: ADME, organism-based; settings: in vivo, 1 h; in short: as §1
Spleen [58] = experiment: Biodistribution in iv dosed rat spleen after 2 mins; format: ADME, organism-based; settings: in vivo
Muscle tissue [59] = experiment: Biodistribution in iv dosed rat muscle after 2 mins; format: ADME, organism-based; settings: in vivo; in short: as §1

CN(C)Cc1cc(OCC[18F])ccc1Sc1ccccc1N
Drug uptake (Heart [1]): 0.17 %ID | Drug uptake (Bone [2]): 2.92 %ID | Drug uptake (Liver [3]): 4.24 %ID | Ratio (Nucleic Acid [4]): 4.78 | Drug uptake (Brain [5]): 1.21 %ID | Drug uptake (Lung [6]): 1.4 %ID | Drug uptake (Striatum [7]): 0.08 % ID/g | Drug uptake (Kidney [8]): 2.66 %ID | Drug uptake (Muscle tissue [9]): 8.24 %ID | Drug uptake (Muscle tissue [10]): 9.46 %ID | Ratio (Nucleic Acid [11]): 2.69 | Drug uptake (Kidney [12]): 7.93 %ID | Drug uptake (Striatum [13]): 0.36 % ID/g | Drug uptake (Liver [14]): 3.74 %ID | Drug uptake (Kidney [15]): 1.94 %ID | Drug uptake (Zone of skin [16]): 3.77 %ID | Drug uptake (Blood [17]): 4.06 %ID | Ratio (Nucleic Acid [18]): 2.72 | Drug uptake (Muscle tissue [19]): 4.24 %ID | Drug uptake (Heart [20]): 0.95 %ID | Drug uptake (Liver [21]): 9.9 %ID | Ratio (Nucleic Acid [22]): 1.22 | Drug uptake (Blood [23]): 4.74 %ID | Ratio (Nucleic Acid [24]): 6.58 | Drug uptake (Blood [25]): 11.86 %ID | Drug uptake (Zone of skin [26]): 8.78 %ID | Drug uptake (Heart [27]): 0.04 %ID | Drug uptake (Zone of skin [28]): 8.66 %ID | Drug uptake (Lung [29]): 0.53 %ID | Ratio (Nucleic Acid [30]): 2.59 | Drug uptake (Bone [31]): 3.3 %ID | Drug uptake (Striatum [32]): 0.7 % ID/g | Ratio (Nucleic Acid [33]): 4.6 | Drug uptake (Spleen [34]): 0.26 %ID | Drug uptake (Brain [35]): 1.84 %ID | Drug uptake (Bone [36]): 7.11 %ID | Drug uptake (Blood [37]): 1.74 %ID | Drug uptake (Spleen [38]): 0.09 %ID | Ratio (Nucleic Acid [39]): 3.79 | Drug uptake (Zone of skin [40]): 4.32 %ID | Drug uptake (Striatum [41]): 0.8 % ID/g | Drug uptake (Spleen [42]): 0.65 %ID | Ratio (Nucleic Acid [43]): 2.14 | Drug uptake (Lung [44]): 2.25 %ID | Drug uptake (Blood [45]): 3.1 %ID | Drug uptake (Brain [46]): 1.85 %ID | Ratio (Nucleic Acid [47]): 3.71 | Drug uptake (Lung [48]): 0.33 %ID | Ratio (Nucleic Acid [49]): 5.52 | Drug uptake (Cortex): 0.07 % ID/g | Drug uptake (Zone of skin [50]): 8.44 %ID | Ratio (Nucleic Acid [51]): 1.19 | Drug uptake (Heart [52]): 0.12 %ID | Ratio (Nucleic Acid [53]): 2.44 | Ratio (Nucleic Acid [54]): 3.85 | logD [55]: 2.15 | Drug uptake (Heart [56]): 0.09 %ID | Drug uptake (Kidney [57]): 4.04 %ID | Drug uptake (Spleen [58]): 1.22 %ID | Drug uptake (Muscle tissue [59]): 16.55 %ID
